TRPC6 inhibitor – inhibitors of mouse TRPC6 channel; Q61143; B-score at 10 µM; 1.1% of 310,000 active; HEK293-TRPC6, membrane potential dye, ACh-evoked depolarization; active compounds read low;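 active means B-score under library mean minus 3 SD, initial fluorescence not abnormally high, positive integrated signal ratio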;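 further: B-score derived from integrated fluorescence ratio over the kinetic read; more negative B-score means stronger inhibition of depolarization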
TRPC4 block – inhibitors of mouse TRPC4 channel; B-score at 10 µM; HEK293 TRPC4beta/mu-opioid, DAMGO-evoked Fluo4 calcium flux; active compounds read low; 0.39% of 300,000 active;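 active means B-score over 3 SD under the library average, no early fluorescence shift, positive overall ratio signal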
Target sequence (Q9QUQ5 whole entry, looked up): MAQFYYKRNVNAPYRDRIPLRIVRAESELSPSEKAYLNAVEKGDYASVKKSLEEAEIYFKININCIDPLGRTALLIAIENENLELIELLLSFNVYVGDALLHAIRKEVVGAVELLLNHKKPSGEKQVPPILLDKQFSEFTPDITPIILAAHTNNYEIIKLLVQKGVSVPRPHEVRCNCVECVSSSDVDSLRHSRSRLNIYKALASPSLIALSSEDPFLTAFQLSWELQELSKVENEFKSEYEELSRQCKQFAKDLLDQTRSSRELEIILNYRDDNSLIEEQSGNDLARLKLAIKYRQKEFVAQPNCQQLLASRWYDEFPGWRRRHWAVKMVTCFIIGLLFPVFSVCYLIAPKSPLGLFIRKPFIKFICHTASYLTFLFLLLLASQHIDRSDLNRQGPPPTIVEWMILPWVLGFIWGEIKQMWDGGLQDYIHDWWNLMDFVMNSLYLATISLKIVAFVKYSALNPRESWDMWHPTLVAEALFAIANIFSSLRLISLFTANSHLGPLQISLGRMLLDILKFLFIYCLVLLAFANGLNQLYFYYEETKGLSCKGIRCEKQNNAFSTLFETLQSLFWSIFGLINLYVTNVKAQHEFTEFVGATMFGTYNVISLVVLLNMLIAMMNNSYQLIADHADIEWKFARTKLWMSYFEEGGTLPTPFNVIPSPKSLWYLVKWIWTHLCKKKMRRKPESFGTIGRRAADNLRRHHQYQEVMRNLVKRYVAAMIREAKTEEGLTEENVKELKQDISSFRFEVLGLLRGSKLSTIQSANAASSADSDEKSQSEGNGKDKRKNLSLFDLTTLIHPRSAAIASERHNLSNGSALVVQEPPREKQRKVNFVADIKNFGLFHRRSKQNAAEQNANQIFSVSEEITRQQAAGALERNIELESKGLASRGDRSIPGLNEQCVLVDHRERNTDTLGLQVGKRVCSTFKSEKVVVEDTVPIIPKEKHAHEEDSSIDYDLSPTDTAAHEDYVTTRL
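Assay system: TRPC4beta/mu-opioid receptor HEK293 cell line; compound dosing: single concentration per test compound; detection: Fluo4 Ca2+ flux fluorescence; evaluation: per-well B score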
TRPC4 agonist – activators of mouse TRPC4 channel; HEK293 TRPC4beta/mu-opioid, Fluo4 calcium fluorescence; active compounds read high; B-score at 10 µM; 0.49% of 310,000 active; AID 2237;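 active means B-score above 5 SD of library B-scores, and initial fluorescence ratio not above library mean plus 5 SD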;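 further: positive B-score marks a calcium rise read as TRPC4 activation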
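System – HEK293 cells stably co-expressing mouse TRPC4beta and mu-opioid receptor · Signal – Fluo4 calcium-sensitive dye fluorescence, kinetic, 1 Hz baseline · Benchmarks – buffer (low) and maximal DAMGO (high) · Read-out – B score of integrated fluorescence ratio per well · Incubation – dye loading 45 min room temperature, 110 s kinetic read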
TRPC4 potent – allosterically enhances the mouse TRPC4 cation channel | Q9QUQ5 | AID 2227 | HEK293 TRPC4beta/mu-opioid, DAMGO EC20, Fluo-4 Ca2+ flux; active compounds read high | 0.42% of 310,000 active | B-score at 10 µM;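 active means B-score of calcium response area above 5 SD of library B-scores, with initial fluorescence ratio within 5 SD of library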
TRPC6 activator – mouse TRPC6 channel activation; 0.13% of 310,000 active; B-score at 10 µM; AID 2550; Q61143; HEK293-TRPC6 membrane potential dye fluorescence; active compounds read high;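 active means B-score of the integrated fluorescence ratio above library mean plus 3 SD, and starting fluorescence ratio within library mean plus 5 SD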;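 further: higher score means more depolarization so channel activation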
TRPC4 sel inh 2 – mouse TRPC4 off-target activity of TRPC6 inhibitors, second screen. HEK293 TRPC4/MOR, membrane potential dye fluorescence; channel activated by saturating DAMGO dose. AID 2776. 42% of 920 active. shares compounds with TRPC6 inhibitor. inhibition, % at 10 µM;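 active means compounds whose fluorescence signal differed from control wells by over 3 SD, either direction, in both duplicate plates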
TRPC4 spec – selectivity of TRPC6 inhibitors: effect on mouse TRPC4; AID 2777; shares compounds with TRPC6 inhibitor; 61% of 920 active; activity change, negative = inhibition, % at 10 µM; HEK293 TRPC4/mu-opioid, membrane potential fluorescence;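 active means rise or fall in signal beyond 3 SD of buffer-only wells in both replicate plates, either sign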;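 further: integrated kinetic ratio of fluorescence range over baseline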
HEK293 MPD ctr 2-1 – parental HEK293 nonspecific activity of TRPC6 inhibitors, second screen; shares compounds with TRPC6 inhibitor; parental HEK293 membrane potential dye fluorescence; maximal acetylcholine challenge after compound addition; signal change vs control, % at 10 µM; 31% of 920 active; AID 2779;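 active means membrane potential signal moving either way by over 3 SD of the maximum-effect control, in both duplicate plates, meaning non-specific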
HEK293 MPD ctr-1 – parental HEK293 nonspecific activity of TRPC6 inhibitors. AID 2780. membrane potential signal change, % at 10 µM. 60% of 920 active. shares compounds with TRPC6 inhibitor. parental HEK293 membrane potential dye fluorescence;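 active means membrane potential signal shifting up or down by more than 3 SD of buffer-only wells, on both duplicate plates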
HEK293 MPD ctr-2 – parental HEK293 nonspecific activity of TRPC6 modulators. shares compounds with TRPC6 inhibitor. membrane potential dye fluorescence. 51% of 2,400 active. membrane potential signal change, % at 10 µM;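 active means membrane potential signal moves up or down beyond 5 SD from buffer-only wells, on both duplicate plates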
HEK293 MPD ctr 2-2 – second counter-screen for TRPC6 modulators: effect in parental HEK293 cells. inhibition, % at 10 µM. 14% of 2,400 active. shares compounds with TRPC6 inhibitor. membrane potential dye fluorescence; after compound, maximal acetylcholine stimulation;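 active means membrane potential signal drops by more than 5 SD from the mean control signal, in both duplicate plates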
TRPC4/MOR mod – tests whether TRPC6 modulators also affect mouse TRPC4 | shares compounds with TRPC6 inhibitor | HEK293 TRPC4/mu-opioid, membrane potential fluorescence | percent change from control (negative = decrease, positive = increase), % at 10 µM | 69% of 2,400 active | AID 488927;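 active means membrane potential signal moved up or down beyond 5 SD of buffer control wells, in both duplicate plates, actives on both sides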
TRPC4 ctr inh 2 – mouse TRPC4 off-target activity of TRPC6 modulators, second screen; shares compounds with TRPC6 inhibitor; 55% of 2,400 active; HEK293 TRPC4/mu-opioid, membrane potential dye fluorescence; stimulated with maximal-effect DAMGO; inhibition, % at 10 µM;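 active means drop in membrane potential signal beyond 5 SD of the control wells in both duplicate plates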;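 further: TRPC4 counter screen for TRPC6 hits run under conditions tuned for TRPC6 not TRPC4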
TRPC6 block conf – confirmation of mouse TRPC6 inhibitors; inhibition, % at 10 µM; 43% of 3,300 active; HEK293-TRPC6, membrane potential dye, ACh-evoked depolarization; shares compounds with TRPC6 inhibitor; AID 488960;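 active means fluorescence ratio falls more than 5 SD below the full-stimulation control mean, in both duplicate runs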;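 further: integrated fluorescence ratio of peak minus minimum over baseline after agonist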
TRPC6 act confirm – mouse TRPC6 activator confirmation; activation, % at 10 µM; HEK293-TRPC6 membrane potential dye fluorescence, FDSS; shares compounds with TRPC6 inhibitor; 11% of 2,800 active;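 active means ratio signal rise beyond 5 SD above unstimulated control wells' mean, seen in both duplicate runs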
Numbers stand for hits; n = inactive; x = not tested or not shown; + = active, no number. In the library only some 2.3% were active in any assay of this set; here they are far more common.

SMILES	TRPC6 inhibitor	TRPC4 block	TRPC4 agonist	TRPC4 potent	TRPC6 activator	HEK293 MPD ctr-2	HEK293 MPD ctr 2-2	TRPC4/MOR mod	TRPC4 ctr inh 2	TRPC6 block conf	TRPC6 act confirm	others
Cc1ccccc1Cn1ccc(NC(=O)c2cnn3cccnc23)n1	n	n	n	n	n	x	x	x	x	x	x
CC1CC(C)(C)N(C(=O)CN2C(=O)c3ccccc3C2=O)c2ccccc21 (stereo unspecified)	-5.06	-7	158	n	n	183.0%	n	41.5%	n	n	x
N#CC1=C(N)Oc2cc(N)ccc2C1c1ccc(F)cc1F (stereo unspecified)	n	n	64	n	39	121%	n	n	n	n	27%
Cc1ccc(S(=O)(=O)C2CS(=O)(=O)CC2O)cc1 (stereo unspecified)	n	n	n	n	n	x	x	x	x	x	x
CN(C)Cc1c(O)ccc2cc(-c3nc4ccccc4n3C)c(=O)oc12	-5	n	n	n	n	444%	n	-24%	n	n	n
Cc1ccc(CSc2nnc(-c3cccs3)n2C)cc1	n	n	n	n	n	x	x	x	x	x	x
O=C1/C(=C/c2ccccc2)Nc2ccccc21	n	n	83	n	70	+	+	309%	n	x	587%
N#C/C(=C\c1ccc(O)c(Br)c1)C(=O)N1CCCCC1	n	n	n	n	n	x	x	x	x	x	x
COc1ccccc1NC(=O)Cc1ccc(-c2ccccc2)cc1	n	n	n	n	n	x	x	x	x	x	x
COc1ccccc1OCc1ccc(C(=O)N2CCCCC2)o1	-5.17	n	n	n	n	n	n	n	n	n	n
COc1ccc(/C=C2/C(=N)N3N=C(CC(=O)N4CCCC4)SC3=NC2=O)cc1	n	n	n	n	12	163%	n	24%	n	n	84%
COc1ccc(C2=NN(c3ccccc3)C(=O)/C2=C\c2ccc(O)c(OC)c2)cc1	-6.84	n	n	n	n	x	x	x	x	n	n	TRPC4 sel inh 2=n;TRPC4 spec=n;HEK293 MPD ctr 2-1=n;HEK293 MPD ctr-1=n
CC(C)c1ccc(NC(=O)[C@H]2CSCN2C(=O)[C@@H]2CCC(=O)N2)cc1	n	n	n	n	n	x	x	x	x	x	x
CC(Nc1nc(-c2ccccc2)nc2ccccc12)c1ccccc1 (stereo unspecified)	-7.28	n	n	n	n	x	x	x	x	n	n	TRPC4 sel inh 2=n;TRPC4 spec=-9.5%;HEK293 MPD ctr 2-1=n;HEK293 MPD ctr-1=n
COc1ccc(NC(=O)CSc2nnc(C3CCCCC3)n2N)c(OC)c1	-6.7	n	n	n	n	n	n	n	n	n	n
Cc1sc2ncnc(NCC3(N4CCOCC4)CCCCC3)c2c1C	n	n	n	n	n	x	x	x	x	x	x
C/C(=N\Nc1nc2ccccc2[nH]1)c1ccc2c(c1)OCCO2	-7.2	n	n	n	n	x	x	x	x	67%	n	TRPC4 sel inh 2=41%;TRPC4 spec=-24%;HEK293 MPD ctr 2-1=n;HEK293 MPD ctr-1=-263%
CCOC(=O)C1CCN(C(c2cc3ccc(C)c(C)c3[nH]c2=O)c2nnnn2C2CCCCC2)CC1 (stereo unspecified)	-8.8	n	n	n	n	x	x	x	x	n	x	TRPC4 sel inh 2=n;TRPC4 spec=n;HEK293 MPD ctr 2-1=n;HEK293 MPD ctr-1=n
Cc1ccc(-n2nc3cc(C)c(N)cc3n2)cc1	n	n	n	n	n	x	x	x	x	x	x
Cc1ccccc1NC(=O)CN1CCOCC1	n	n	n	n	13.5	n	n	n	n	n	n
COc1ccccc1C(CNc1ncnc2sc(C)c(C)c12)N(C)C (stereo unspecified)	n	n	n	n	n	x	x	x	x	x	x
CCOc1ccc(NC(=O)c2ccc(NC(=O)CSc3nc4ccccc4c(=O)[nH]3)cc2)cc1	n	n	n	n	n	x	x	x	x	x	x
Cc1ccc(C)c(C(=O)c2c(C)nc3sccn23)c1	-6.11	n	n	n	n	n	n	10.0%	n	n	n
COc1cccc(CNC(=O)CCC2CCCN(c3cc(C)nc(N4CCCC4)n3)C2)c1 (stereo unspecified)	-6.1	n	n	n	n	n	n	-9.0%	43.0%	47.5%	n
CCc1cccc(OCC(=O)Nc2ccccc2N2CCCC2)c1	-6.1	n	n	n	n	n	n	n	33.0%	n	n
SMILES	TRPC6 inhibitor	TRPC4 block	TRPC4 agonist	TRPC4 potent	TRPC6 activator	HEK293 MPD ctr-2	HEK293 MPD ctr 2-2	TRPC4/MOR mod	TRPC4 ctr inh 2	TRPC6 block conf	TRPC6 act confirm	others
S=c1[nH]nc(-c2ccccc2)n1Cc1ccccc1	n	n	n	n	n	x	x	x	x	x	x
CCN(CCCNc1ncnc2nc[nH]c12)c1cccc(C)c1	-6.3	n	n	n	n	n	n	n	n	n	n
FC(F)(F)c1ccc2c(c1)n(Cc1ccccc1)c1[n+]2CCCCC1	-5.12	n	n	n	n	n	n	n	n	n	n
CN(CCOc1ccccc1)C(=O)C1CCC(=O)N(CCCN2CCCC2=O)C1 (stereo unspecified)	n	n	n	n	n	x	x	x	x	x	x
CCCCN(C)CCCNC(=O)CN1C(=O)COc2ccc(S(=O)(=O)N3CCOCC3)cc21	-5.38	n	n	n	n	n	n	n	n	n	n
COCCNS(=O)(=O)c1cccc2cccnc12	n	n	n	n	n	x	x	x	x	x	x
Cc1sc(NC(=O)c2sc3nc4c(C)cccc4cc3c2N)c(C#N)c1C	n	n	n	n	13.3	n	n	13.0%	n	n	n
COc1ccc2c(C)cc(N3CCN(c4ccc(F)cc4)CC3)nc2c1	n	n	n	n	n	x	x	x	x	x	x
CCc1ccc(Nc2n[n+](-c3ccccc3)c(-c3c(Cl)cccc3Cl)s2)cc1	n	n	n	n	n	x	x	x	x	x	x

Source: PubChem
